# Experimental data from ChEMBL document CHEMBL1138761, “Exploring the binding mode of semicarbazide-sensitive amine oxidase/VAP-1: identification of novel substrates with insulin-like activity” (J Med Chem, 2004).
# “And” between values parts separate entries of the source, which are not always exact repeats. Identical values can stand only once.
# How the values were obtained:
# [1] = Maximum velocity for semicarbazide-sensitive amine oxidase (SSAO) of human, mouse or rat crude membranes; type: cell membranes; details: Membrane
# Summary of the method: (§1)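 Crude membranes from human, rat or mouse adipocytes, made by hypo-osmotic lysis in 20 mM HES buffer with antiproteases (around 50 µg protein/assay). Incubated 30 min at 37 °C over a range of amine concentrations. H2O2 read spectrophotometrically with peroxidase, homovanillic acid and aminoantipyrine at 498 nm. Km and Vmax taken from Eadie-Hofstee plots; Vmax/Km ratio also given. Means ± SEM of 3-4 experiments.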
# [2] = Ratio of Vmax/Km for human, mouse or rat SSAO; summary of the method: as §1
SMILES,Vmax (nmol/min/mg protein) [1],Ratio [2]
COc1cccc(CN)c1OC,1.1 and 3.2,–
NCc1ccc(S(N)(=O)=O)cc1,–,0.007 and 0.01
NCc1cccc2ccccc12,–,0.28 and 0.66 and 0.5
